Assay [1] concerns Rattus norvegicus. The experiment in a line: Antiallergic activity in the passive cutaneous anaphylaxis (PCA) model in the rat was determined after oral administration. It is filed as functional. The following applies: read-out: ID50 (the source's name). In outline: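 Male Sprague-Dawley rats underwent a modified Ovary PCA screen, with challenge 24 h after sensitization. Compounds were solubilized in aqueous NaHCO3 when possible; otherwise they were suspended in aqueous sodium citrate containing Tween 40/sodium carboxymethylcellulose. Dosing was oral, 10 min prior to antigen challenge.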

For assay [2], the system named is Rattus norvegicus. Briefly: Antiallergic activity in the passive cutaneous anaphylaxis (PCA) model in the rat was determined after iv administration. It is filed as functional. The following applies: read-out: ID50 (the source's name). The procedure, abridged:
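Rat PCA screen (modified Ovary method) in male Sprague-Dawley rats, with a 24 h interval between sensitization and antigen challenge. Compounds were dissolved in aqueous NaHCO3 where possible; otherwise they were suspended in aqueous sodium citrate with Tween 40/sodium carboxymethylcellulose. Dosing was intravenous, 1 min before antigen challenge.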

We go through 16 molecules from ChEMBL document CHEMBL1121946, “Antiallergy agents. 2. 2-Phenyl-5-(1H-tetrazol-5-yl)pyrimidin-4(3H)-ones” (1982).

Structures are written as SMILES.

For `CCCCCOc1ccccc1-c1ncc(-c2nn[nH]n2)c(O)n1`, the ED50 in the assay with Rattus norvegicus [1] worked out at 0.4 mg/kg.
Regarding `CCCOc1ccccc1-c1ncc(-c2nn[nH]n2)c(O)n1`, the ED50 with Rattus norvegicus [2] was found to be 0.004 mg/kg; with Rattus norvegicus [1] it was 0.04 mg/kg.
Turning to `CCCCOc1ccccc1-c1ncc(-c2nn[nH]n2)c(O)n1`, the ED50 in the assay on Rattus norvegicus [1] is 0.07 mg/kg.
Still for that read-out and setting: then `CCC(C)Oc1ccccc1-c1ncc(-c2nn[nH]n2)c(O)n1` (stereo not given), with 0.05 mg/kg.
For the molecule `Oc1nc(-c2ccccc2)ncc1-c1nn[nH]n1`, in the assay on Rattus norvegicus [1], the ED50 came to 100 mg/kg.
Same read-out and setting: then `Oc1nc(-c2ccccc2OCC2CC2)ncc1-c1nn[nH]n1`, with 0.07 mg/kg.
Consider `CCCOc1ccc([N+](=O)[O-])cc1-c1ncc(-c2nn[nH]n2)c(O)n1`, for which the ED50 in the assay with Rattus norvegicus [1] amounted to 5 mg/kg.
The same measure, in the same setting: the figure for `CCCOc1ccc(OC)cc1-c1ncc(-c2nn[nH]n2)c(O)n1` is 0.03 mg/kg; for `CCCOc1ccc(N(C)C)cc1-c1ncc(-c2nn[nH]n2)c(O)n1` it is 0.4 mg/kg.
Still for that read-out and setting: then `C=CCOc1ccccc1-c1ncc(-c2nn[nH]n2)c(O)n1`, with 0.24 mg/kg.
For `CCOc1ccccc1-c1ncc(-c2nn[nH]n2)c(O)n1`, the ED50 in the assay on Rattus norvegicus [2] is 0.02 mg/kg; with Rattus norvegicus [1], 0.09 mg/kg.
Regarding `COc1ccccc1-c1ncc(-c2nn[nH]n2)c(O)n1`, the ED50 in the assay on Rattus norvegicus [1] is 0.1 mg/kg.
Turning to `CC(C)Oc1ccccc1-c1ncc(-c2nn[nH]n2)c(O)n1`, the ED50 in the assay on Rattus norvegicus [2] amounted to 0.02 mg/kg; in the assay on Rattus norvegicus [1], 0.04 mg/kg.
With `CCCOc1ccc(N)cc1-c1ncc(-c2nn[nH]n2)c(O)n1`, in the assay on Rattus norvegicus [1], the ED50 was 0.1 mg/kg.
On the same count and under the same terms, the figure for `CC(C)COc1ccccc1-c1ncc(-c2nn[nH]n2)c(O)n1` is 0.1 mg/kg.
For `O=C([O-])c1cc(=O)c2c(OCC(O)COc3cccc4oc(C(=O)[O-])cc(=O)c34)cccc2o1.[Na+].[Na+]` [CROMOLYN SODIUM], the ED50 is 0.3 mg/kg with Rattus norvegicus [2] and above 30 mg/kg in the assay on Rattus norvegicus [1].
